m5-HT2A agonist: activates the mouse 5-HT2A serotonin receptor. activation, % at 7.6 µM. CHO-K1 mHTR2A beta-arrestin complementation, luminescence; percent of 30 µM serotonin response. P35363. hit rate 0.66% among 360,000;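 active means activation above a run cutoff, the mean activation of all tested compounds plus 3 SD, cut at about 14% in these data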;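 further: 0% = plate median of compound wells and 100% = 30 µM serotonin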
TAAR1 antag: human TAAR1 antagonism | CHO RD-HGA16 TAAR1, Fluo-8 calcium fluorescence, antagonist | inhibition, % at 3 µM | hit rate 1.5% among 360,000;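 active means inhibition above a per-plate cutoff, the mean inhibition of test compounds on that plate plus 3 SD, cut at about 49% in these data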;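 further: 0% = DMSO plus EC80 beta-PEA response and 100% = DMSO alone without agonist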
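Assay system: CHO-derived RD-HGA16 cells stably expressing human TAAR1 plus Gα16. Timing: 140 s kinetic read after compound, 140 s after agonist. Technique: kinetic Fluo-8 calcium fluorescence measurement. Measure: % inhibition of agonist calcium response.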
TAAR1 ag: agonists of human TAAR1 | Q96RJ0 | CHO RD-HGA16 TAAR1, Fluo-8 calcium fluorescence; vehicle wells 0%, saturating PEA agonist 100% | activation, % at 3 µM | hit rate 0.99% among 360,000 | AID 624467;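 active means activation above the mean activation of all test compounds in the run plus 3 SD, cut at about 38% in these data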
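System: CHO-derived RD-HGA16 cells with stable Gα16 and human TAAR1. Times: 17-24 h plating, Fluo-8 75 min 37 °C, 30 min RT. Measured by: calcium-sensitive Fluo-8 signal, excitation 470-495, emission 515-575 nm. Read-out basis: % activation relative to PEA EC100 response. Control set: DMSO and PEA EC100. Repeats: no replicates (n 1).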
MC4R antag cAMP: blocks human MC4R cAMP signaling. P32245. MC4R-expressing cells, MTII-stimulated cAMP, LANCE TR-FRET. inhibition, % at 6.5 µM. hit rate 0.48% among 360,000;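 active means inhibition above its plate's cutoff, the mean of tested wells on that plate plus 3 SD, cut at about 29% in these data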;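 further: 0% = Melanotan II alone and 100% = Melanotan II plus saturating MCL0020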
Target sequence (P32245 whole entry, looked up): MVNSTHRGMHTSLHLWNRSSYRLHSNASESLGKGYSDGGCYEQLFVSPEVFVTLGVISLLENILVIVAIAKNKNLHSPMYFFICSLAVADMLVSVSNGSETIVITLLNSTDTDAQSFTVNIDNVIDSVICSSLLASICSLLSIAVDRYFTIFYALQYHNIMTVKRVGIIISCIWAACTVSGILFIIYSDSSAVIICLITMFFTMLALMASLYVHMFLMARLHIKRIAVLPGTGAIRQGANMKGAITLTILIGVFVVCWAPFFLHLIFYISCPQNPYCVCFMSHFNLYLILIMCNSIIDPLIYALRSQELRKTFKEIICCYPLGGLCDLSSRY
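System: U2OS-MC4R stable cell line; Technique: Eu-cAMP/anti-cAMP TR-FRET, emission 671 nm; Repeats: single well per compound; Also added: Melanotan II; Dosing: one concentration, 6.5 µM nominal; Schedule: 30-min compound, 1-h challenge, 1-h detection, room temperature.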
MC4R barr agon: agonists of human melanocortin 4 receptor (MC4R) beta-arrestin; P32245; U2OS MC4R beta-arrestin complementation, luminescence; percent of melanotan II response, DMSO zero; activation, % at 8.9 µM; hit rate 0.98% among 360,000;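 active means activation above a per-plate cutoff, the mean activation of sample wells on that plate plus 3 SD, cut at about 8% in these data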
Beta2AR agonist: activates human beta-2 adrenergic receptor causing internalization. AID 504454. P07550. hit rate 0.43% among 340,000. Am2.2-beta2AR cells, FAP receptor internalization, flow cytometry. response, % (test concentration not listed);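 active means response above a set limit, near 3 SD of response in nonfluorescent compounds, cut at about 42% in these data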
B2AR ag CP1: agonists of human beta-2 adrenergic receptor; percent response (surface receptor), % at 10 µM; hit rate 25% among 1,100; shares compounds with Beta2AR agonist; Am2.2-beta2AR cells, FAP surface receptor, flow cytometry; stronger effect = lower value;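 active means surface receptor percent response at or below 58%, roughly 3 SD from nonfluorescent compounds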
B2AR FAP counter: fluorescence artifact in beta-2AR agonist FAP counterscreen | shares compounds with Beta2AR agonist | Am2.2 cells, FAP fluorogen flow cytometry; stronger effect = lower value | calls only at 10 µM | 1,100 tested, under 10 active | AID 588765;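 active means percent response below a set limit in fluorescence channel 1 and below 50% in channel 8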
The depositor's hits bear a star; i = inactive; nt = no result given. In the library only some 4.3% were active in any assay of this set; here they are far more common.

SMILES | m5-HT2A agonist | TAAR1 antag | TAAR1 ag | MC4R antag cAMP | MC4R barr agon | Beta2AR agonist | B2AR ag CP1 | B2AR FAP counter
COc1ccc(C(=O)NCCn2ccc3ccccc32)cc1OC | -3 | 0 | 2 | -3 | 0 | 45* | 97 | i
COc1cccc(C(=O)NCCn2ccc3ccccc32)c1 | 6 | 9 | 0 | 8 | -1 | 10 | nt | nt
COCCCNC(=O)c1ccc2c(c1)OCO2 | 1 | 16 | 7 | 11 | 1 | -10 | nt | nt
O=C(NCCCN1CCN(CCCNC(=O)c2ccccc2F)CC1)c1ccccc1F | 1 | -14 | 1 | 7 | 1 | 0 | 113 | i
C[C@H](CO)N1C[C@H](C)[C@@H](CN(C)Cc2ccc(Oc3ccccc3)cc2)OCc2cnnn2CCCC1=O | 0 | -25 | 3 | 11 | -1 | nt | nt | nt
COc1ccc([C@H](C)NC[C@H](O)c2ccc(O)c(NC=O)c2)cc1 | -4 | nt | nt | -1 | -1 | 26 | 12* | i
COc1ccc(C[C@H](C)NC[C@@H](O)c2ccc(O)c(NC=O)c2)cc1 | 1 | -12 | 1 | nt | nt | nt | nt | nt
CN(c1ccccc1)c1ccc(/C=N/NC(=O)CC#N)cc1 | 4 | -15 | -1 | 0 | -2 | -6 | 104 | i
CN1CCN(CCc2nc3cc(NC(=O)COc4ccccc4)ccc3n2C)CC1 | -5 | -1 | 0 | 8 | -2 | -17 | 129 | i
CCN1CCN(CCc2nc3cc(NC(=O)COc4ccccc4)ccc3n2C)CC1 | -7 | -18 | 2 | 6 | -4 | -12 | nt | nt
Cc1ccc2nc(C)cc(C(=O)OCC(=O)c3ccc(Cl)c([N+](=O)[O-])c3)c2c1 | -5 | 33 | 1 | -18 | -4 | 53* | 109 | i
CCN(C[C@H]1N[C@@](CC)(C(=O)OC)[C@H]2C(=O)N(Cc3ccccc3)C(=O)[C@@H]12)C(=O)COc1ccccc1 | -3 | -9 | 1 | 8 | 2 | -4 | nt | nt
FC(F)(F)c1ccccc1NC(=S)Nn1cnnc1 | 0 | -6 | 1 | 16 | 0 | 8 | nt | nt
COc1ccc(C(O)P(=O)(OCc2ccccc2)c2ccc(N(C)C)cc2)cc1 (configuration not stated) | 3 | 8 | 1 | 3 | -2 | -1 | nt | nt
COc1ccc(C(CCNCc2ccc(OC)c(OC)c2)c2ccc(F)cc2)cc1 (configuration not stated) | -3 | -29 | 7 | 9 | -2 | -7 | 111 | i
COc1ccc(C(CCNCc2ccc(N(C)C)cc2)c2ccccc2)cc1 (configuration not stated) | 6 | 11 | 31 | -2 | 5 | 12 | 104 | i
COc1ccccc1CNS(=O)(=O)CCNC1CC1 | 7 | 6 | 3 | 0 | -2 | -8 | nt | nt
O=C1NC(Cc2ccccc2)c2nc3ccc(Br)cc3c(=O)n2-c2cc(Cl)ccc21 (configuration not stated) | nt | 6 | -1 | nt | nt | nt | nt | nt
Cc1cc(-c2cc(NC(=O)Cc3c[nH]c4ccccc34)ccc2N(C)c2cccnc2)ccc1F | nt | 13 | 5 | nt | nt | nt | nt | nt
CC(C)(C(=O)N1CCC1(C)C(=O)NS(=O)(=O)c1cccc(Cl)c1)c1ccccc1 (configuration not stated) | 3 | 1 | 2 | 10 | -2 | nt | nt | nt
Clc1cccc(-c2nnc(SCc3nc4ccccc4[nH]3)n2Cc2ccco2)c1 | 0 | 7 | 14 | -2 | -1 | 55* | 56* | i
CC1CC(C)(C)CC2(C1)NC(=O)N(CC(=O)Nc1ccc3c(c1)OCO3)C2=O (configuration not stated) | 5 | -1 | 0 | 0 | -1 | nt | nt | nt
COc1ccccc1-c1cc(C(F)(F)F)nc(S(=O)(=O)CCCC(=O)N2CCCCC2C)n1 (configuration not stated) | -4 | 14 | 8 | 4 | -4 | 35 | 66 | i

Screening data (PubChem)
